Test results from paper PMC6257985 (The FEBS journal, 2017).
Where no end group is shown, it is not given here. The star is where a group is joined. αGalNAc = CC(=O)N[C@@H]1[C@@H](O)[C@@H](O)[C@@H](CO)O[C@@H]1*

Assays:
[1] = molecular target: T1, recombinant Bauhinia forficata lectin (BfL) (Bauhinia forficata, UniProt P86993); assay: glyco-antigen microarray binding of BfL, apparent Kd; details: for RFUmax: carbohydrate array, maximum signal of the binding curve
T1 sequence (P86993 1-233): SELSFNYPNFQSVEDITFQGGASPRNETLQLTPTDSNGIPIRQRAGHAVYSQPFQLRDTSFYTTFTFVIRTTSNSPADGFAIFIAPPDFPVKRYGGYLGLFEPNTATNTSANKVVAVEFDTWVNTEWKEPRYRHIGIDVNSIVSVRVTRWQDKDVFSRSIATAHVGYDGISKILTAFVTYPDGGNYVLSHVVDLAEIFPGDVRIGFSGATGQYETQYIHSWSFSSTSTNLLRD
Summary of the method: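 His6-tagged lectin expressed in E. coli, refolded from inclusion bodies, and gel-filtered in 50 mM Hepes pH 7.5, 150 mM NaCl. Glycans on BSA or HSA (neoglycoproteins), some at high and low density. Arrays blocked overnight at 4 °C in 3% BSA TBS. Lectin dilutions in 1% BSA TBS with 2 mM CaCl2 and 0.05% Tween-20, duplicate wells, 2 h at 37 °C. Detected with anti-His then DyLight549 anti-mouse IgG. Fluorescence averaged, log2-transformed, apparent Kd fitted from binding curves.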

Ac-S-Tn(Ser)-S-G - 04 = molecular target: T2, Ac-S-Tn(Ser)-S-G - 04; assay: peptide or protein array
T2 sequence (peptide, N-terminal acetyl; Tn (GalNAc α-linked) on the second residue (Ser)): SSSG

Ac-S-Thr(F1α)-S-G - 18 = molecular target: T3, Ac-S-Thr(F1α)-S-G - 18; assay: peptide or protein array
T3 sequence (peptide, N-terminal acetyl; F1α (Galβ1-4GlcNAcβ1-6GalNAcα1-) on the second residue (Thr)): STSG

Ac-S-Tn(Ser)-S-G - 22 = molecular target: T4, Ac-S-Tn(Ser)-S-G - 22; assay: peptide or protein array
T4 sequence (peptide, N-terminal acetyl; Tn (GalNAc α-linked) on the second residue (Ser)): SSSG

Ac-S-Tn(Thr)-S-G - 04 = molecular target: T5, Ac-S-Tn(Thr)-S-G - 04; assay: peptide or protein array
T5 sequence (peptide, N-terminal acetyl; Tn (GalNAc α-linked) on the second residue (Thr)): STSG

Ac-S-Ser(core 5)-S-G-18 = molecular target: T6, Ac-S-Ser(core 5)-S-G-18; assay: peptide or protein array
T6 sequence (peptide, N-terminal acetyl; core 5 (GalNAcα1-3GalNAcα1-) on the second residue (Ser)): SSSG

[2] = molecular target: ovine submaxillary mucin (ovine); assay: peptide or protein array
Ac-A-Tn(Thr)-S-G - 05 = molecular target: T7, Ac-A-Tn(Thr)-S-G - 05; assay: peptide or protein array
T7 sequence (peptide, N-terminal acetyl; Tn (GalNAc α-linked) on the second residue (Thr)): ATSG

[3] = molecular target: all forms of the Tn antigen (Tn glycopeptides, 55 array components); assay: peptide or protein array
[4] = molecular target: T8, recombinant Bauhinia forficata lectin (BfL-His6) (Bauhinia forficata, UniProt P86993 1-233); assay: peptide or protein array
T8 sequence: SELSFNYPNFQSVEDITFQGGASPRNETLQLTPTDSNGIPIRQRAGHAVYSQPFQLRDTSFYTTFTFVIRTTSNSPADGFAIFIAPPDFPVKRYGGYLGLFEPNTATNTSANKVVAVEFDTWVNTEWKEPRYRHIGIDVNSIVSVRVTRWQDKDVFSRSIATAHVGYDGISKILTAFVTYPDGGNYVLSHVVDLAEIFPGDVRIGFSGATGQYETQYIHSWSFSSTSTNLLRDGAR

[5] = test system: MCF7 human breast cancer cell line; details: natural BfL from seeds; after 72 hours at 2.5 µM; cited from earlier work
[6] = test system: normal and several types of cancer cells; details: natural BfL from seeds; cited from earlier work
[7] = solubility of recombinant BfL; assay type: physicochemical
Summary of the method: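 Recombinant His6-tagged lectin was expressed in bacteria, recovered from inclusion bodies and refolded at 5 °C. It was then dialysed overnight against 50 mM Tris-HCl pH 7.5, 0.2 M NaCl, 1 mM CaCl2, and concentrated to 8-10 mg/ml at room temperature for storage at −80 °C. The preceding purification and refolding steps were run at 5 °C.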

[8] = test system: human erythrocytes originating from all blood types; details: natural BfL from seeds; cited from earlier work
rabbit erythrocytes = details: natural BfL from seeds; cited from earlier work
[9] = test system: melanoma LOX IMVI cell line; assay: NCI-60 One Dose Assay; assay type: cell-based, human; details: 1.85 μM, SRB assay, 5% serum, average of two experiments
Summary of the method: (§1)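 Recombinant His-tagged test lectin, refolded from E. coli inclusion bodies, was gel-filtered into 50 mM Hepes pH 7.5, 150 mM NaCl before use. NCI DTP ran a one-dose screen at 1.85 μM following its published protocols. Read-out was SRB colorimetric total protein in non-lysed cells. Growth percent is relative to drug-free medium, averaged over two experiments.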

[10] = test system: human cancer cell lines of the NCI-60 panel; assay: NCI-60 Human Tumor Cell Lines Screen, One Dose Assay; assay type: cell-based; details: 1.85 μM
Summary of the method: as §1

## -G-V-T-S-A-P-D-T-R-P-A-P-G-S- Tn(Thr)-A-P-P-A (GVTSAPDTRPAPGST(αGalNAc)APPA; also: conjugated to albumin carrier (BSA or HSA)) [Muc1-Tn15]
[1]
  RFUmax: 17917 RFU

## Ac-S-Tn(Ser)-V-G-13: Tn glycopeptide on BSA or HSA, array component (Ac-SS(αGalNAc)VG; also: on BSA or HSA carrier)
[1]
  RFUmax: 17255 RFU

## AzHex-P-D-Tn(Thr)-R-P-NH2-07: Tn glycopeptide on BSA or HSA, array component (AzHex-PDT(αGalNAc)RP-NH2; also: on BSA or HSA carrier)
[1]
  RFUmax: 15559 RFU

## GalNAcα1-3(Fucα1-2)Gal [BG-A -19]
[1]
  RFUmax: 15700 RFU

## GalNAcα1-3Gal [GalNAcα1-3Gal - 17]
[1]
  binding of BfL on glycan microarray (in words): strong binding
  RFUmax: 17826 RFU

## GalNAcα1-3GalNAcα1-Ser (Ac-SSSG; not fully specified (residue 2); also: on BSA or HSA carrier) [Ac-S-Ser(core 5)-S-G-18]
[1]
  binding of BfL on glycan microarray (in words): good binder
  RFUmax: 18580 RFU

## GalNAcα1-3GalNAcβ1-3Galα1-4Galβ [Forssman Tetra-BSA - 13]
[1]
  binding of BfL on glycan microarray (in words): strong binding
  RFUmax: 18518 RFU

## GalNAcα1-6Galβ [GalNAcα1-6Galβ - 22]
[1]
  binding of BfL on glycan microarray (in words): strong binding
  RFUmax: 19055 RFU

## GalNAcβ1-3Galα1-3Galβ [iGb4]
[1]
  binding of BfL on glycan microarray (in words): strong binding

## GalNAcβ1-3Galα1-4Galβ1-4GlcNAcβ [Gb4 - 09]
[1]
  binding of BfL on glycan microarray (in words): strong binding
  RFUmax: 14003 RFU
[1]; read-out: App Kd, apparent Kd, multivalent avidity on carbohydrate array
  Kd: 0.68 nM

## GalNAcβ1-4Galβ [GA2di - 37]
[1]
  binding of BfL on glycan microarray (in words): strong binding
  RFUmax: 17241 RFU

## GalNAcβ1-4GlcNAcβ [LDN-Sp - 14]
[1]
  binding of BfL on glycan microarray (in words): strong binding
  RFUmax: 18291 RFU

## Galβ1-4GlcNAcβ1-6GalNAcα1-Thr (Ac-ST(Galβ1‑4GlcNAcβ1‑6GalNAcα1)SG; also: on BSA or HSA carrier) [Ac-S-Thr(F1α)-S-G - 18]
[1]
  RFUmax: 17214 RFU

B1: recombinant Bauhinia forficata lectin (BfL-His6) (natural protein)
chain: SELSFNYPNFQSVEDITFQGGASPRNETLQLTPTDSNGIPIRQRAGHAVYSQPFQLRDTSFYTTFTFVIRTTSNSPADGFAIFIAPPDFPVKRYGGYLGLFEPNTATNTSANKVVAVEFDTWVNTEWKEPRYRHIGIDVNSIVSVRVTRWQDKDVFSRSIATAHVGYDGISKILTAFVTYPDGGNYVLSHVVDLAEIFPGDVRIGFSGATGQYETQYIHSWSFSSTSTNLLRDGAR
Ac-S-Tn(Ser)-S-G - 04
  Kd: 0.75 nM
Ac-S-Thr(F1α)-S-G - 18
  Kd: 2.51 nM
Ac-S-Tn(Ser)-S-G - 22
  Kd: 0.65 nM
Ac-S-Tn(Thr)-S-G - 04
  Kd: 0.71 nM
Ac-S-Ser(core 5)-S-G-18
  Kd: 1.02 nM
[2]
  Kd: 10.7 nM
Ac-A-Tn(Thr)-S-G - 05
  Kd: 0.63 nM
[3]
  Kd: 0.4 to 1.2 nM

## Ac-APGST(αGalNAc)APPAG [Ac-A-P-G-S-Tn(Thr)-A-P-P-A-G-03]
[4]
  Kd: 0.65 nM

## AzHex-PDT(αGalNAc)RP-NH2 [AzHex-P-D-Tn(Thr)-R-P-NH2-07]
[4]
  Kd: 1.25 nM

B2: BfL: recombinant Bauhinia forficata lectin expressed in E. coli and refolded, non-glycosylated, C-terminal His6 tag, dimeric (protein)
chain: SELSFNYPNFQSVEDITFQGGASPRNETLQLTPTDSNGIPIRQRAGHAVYSQPFQLRDTSFYTTFTFVIRTTSNSPADGFAIFIAPPDFPVKRYGGYLGLFEPNTATNTSANKVVAVEFDTWVNTEWKEPRYRHIGIDVNSIVSVRVTRWQDKDVFSRSIATAHVGYDGISKILTAFVTYPDGGNYVLSHVVDLAEIFPGDVRIGFSGATGQYETQYIHSWSFSSTSTNLLRDGAR
modifications: left off: His6, C-terminal, kept
[5]
  inhibition of viability: 35%
[6]
  cytotoxicity (in words): non-cytotoxic
[7]; 5 °C, compared with room temperature
  solubility (in words): decreases
[7]; room temperature
  solubility: 8000 to 10000 µg/mL
[8]
  concentration that agglutinates erythrocytes: ≥ 1 µg/mL
Rabbit erythrocytes
  concentration that agglutinates erythrocytes: ≥ 1 µg/mL
[9]
  growth inhibition: over 95%
[10]
  cytotoxic effects: No cytotoxic effects
[10]; observed for five cell lines of different cancers
  growth inhibition, strong effect, five cell lines: > 50%
[10]; share of the cell lines of the panel
  cell lines not inhibited: About 50%
